Experimental data published in ChEMBL document CHEMBL1136047, “Discovery of N-[2-[2-[[3-methoxy-4-(5-oxazolyl)phenyl]amino]-5-oxazolyl]phenyl]-N-methyl-4- morpholineacetamide as a novel and potent inhibitor of inosine monophosphate dehydrogenase with excellent in vivo activity” (J Med Chem, 2002).

Assays:
[1] = target: T1, Inosine-5'-monophosphate dehydrogenase 2 (Homo sapiens, UniProt P12268); assay: Inhibition of human inosine-5'-monophosphate dehydrogenase 2
CCRF-CEM = assay: In vitro secondary T-cell (CEM) proliferation assay; assay type: functional, cell-based; details: Homo sapiens
Method in brief: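 Inhibition of CEM T-cell line proliferation. IC50 in μM, reported as the mean of n = 3 determinations.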

[2] = target: T1, Inosine-5'-monophosphate dehydrogenase 2; assay: In vitro concentration that causes 50% inhibition of Inosine-5'-monophosphate dehydrogenase 2
Method in brief: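 Inhibition of IMPDH type II catalytic activity. IC50 reported as the mean of n = 3 determinations.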

[3] = Vss was evaluated after 10 uM/kg of intra arterial administration; assay type: ADME, organism-based; details: rat, in vivo, read-out: Vss
Method in brief: (§1)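 Pharmacokinetics measured in rats.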

Rattus norvegicus [4] = assay: Area under the curve was evaluated after 20 uM/kg of peroral administration; assay type: ADME, organism-based; details: in vivo, po; method in brief: as §1
[5] = Half-life was evaluated after 10 uM/kg of intra arterial administration; assay type: ADME, organism-based; details: rat, in vivo; method in brief: as §1
[6] = Half-life was evaluated after 20 uM/kg of peroral administration; assay type: ADME, organism-based; details: rat, in vivo, po; method in brief: as §1
[7] = Cmax was evaluated after 20 umol/kg of peroral administration; assay type: ADME, organism-based; set-up: dose 20 umol/kg, route oral; details: rat, in vivo, po; method in brief: as §1
[8] = Plasma clearance was evaluated after 10 uM/kg of intra arterial administration; assay type: ADME, organism-based; details: rat; method in brief: as §1
Rattus norvegicus [9] = assay: Area under the curve was evaluated after 10 uM/kg of intra arterial administration; assay type: ADME, organism-based; details: in vivo, other; method in brief: as §1
[10] = Bioavailability was evaluated after 20 uM/kg of peroral administration; assay type: ADME, organism-based; details: rat, in vivo, po, read-out: Bioavailabiility; method in brief: as §1

Row | Compound | IC50 [1] [µM] | IC50 (CCRF-CEM) [µM] | also measured
1 | COc1cc(Nc2ncc(-c3ccccc3)o2)ccc1-c1cnco1 | 0.02 | 7 | 
2 | COc1cc(Nc2ncc(-c3cccc(C)c3)o2)ccc1-c1cnco1 | 0.07 | > 10 | 
3 | COc1cc(Nc2ncc(-c3ccccc3N(C)C(=O)CN3CCN(C)CC3)o2)ccc1-c1cnco1 | 0.017 | 0.94 | 
4 | COc1cc(Nc2ncc(-c3ccccc3OC)o2)ccc1-c1cnco1 | 0.023 | 7 | 
5 | COc1cc(Nc2ncc(-c3ccccc3N(C)C(=O)CCN3CCOCC3)o2)ccc1-c1cnco1 | 0.013 | 0.68 | 
6 | COc1c(C)c2c(c(O)c1C/C=C(\C)CCC(=O)O)C(=O)OC2 [MYCOPHENOLIC ACID] |  | 0.34 | 
7 | COc1cc(Nc2ncc(-c3ccccc3NC(C)=O)o2)ccc1-c1cnco1 | 0.03 | 1 | 
8 | COc1cc(Nc2ncc(-c3ccccc3N(C)C(=O)Cn3cncn3)o2)ccc1-c1cnco1 | 0.013 | 0.65 | 
9 | COc1cc(Nc2ncc(-c3ccccc3N(C)C(=O)Cn3cccn3)o2)ccc1-c1cnco1 | 0.011 | 0.89 | 
10 | COc1cc(Nc2ncc(-c3ccccc3N(C)C(C)=O)o2)ccc1-c1cnco1 | 0.018 | 0.73 | 
11 | COc1cc(Nc2ncc(-c3ccccc3C(=O)O)o2)ccc1-c1cnco1 |  |  | inhibition [2]: 11%
12 | CCOC(=O)c1ccccc1-c1cnc(Nc2ccc(-c3cnco3)c(OC)c2)o1 | 0.127 | > 10 | 
13 | COc1cc(Nc2nc(C)c(-c3ccccc3)o2)ccc1-c1cnco1 | 0.027 | 9 | 
14 | COc1cc(Nc2ncc(-c3ccccc3C(=O)N(C)C)o2)ccc1-c1cnco1 | 0.141 | 9 | 
15 | COc1cc(Nc2ncc(-c3ccc(C)cc3)o2)ccc1-c1cnco1 | 0.085 | > 10 | 
16 | CCc1nc(Nc2ccc(-c3cnco3)c(OC)c2)oc1-c1ccccc1 | 0.086 | > 10 | 
17 | COc1ccc(-c2cnc(Nc3ccc(-c4cnco4)c(OC)c3)o2)cc1 | 0.115 | 9 | 
18 | COc1cccc(-c2cnc(Nc3ccc(-c4cnco4)c(OC)c3)o2)c1 | 0.097 | > 10 | 
19 | COc1cc(NC(=O)Nc2cccc(CNC(=O)O[C@H]3CCOC3)c2)ccc1-c1cnco1 [MERIMEPODIB] | 0.01 | 0.43 | 
20 | COc1cc(Nc2ncc(-c3ccccc3N(C)C(=O)CN3CCOCC3)o2)ccc1-c1cnco1 | 0.012 |  | Vd [3]: 2.1 L/kg; AUC (Rattus norvegicus [4]): 1.2 µM·h; half-life [5]: 5.9 h; half-life [6]: 2.5 h; Cmax [7]: 1500 nM; clearance [8]: 71 mL/min/kg; AUC (Rattus norvegicus [9]): 2.37 µM·h; bioavailability [10]: 25%
21 | CNC(=O)c1ccccc1-c1cnc(Nc2ccc(-c3cnco3)c(OC)c2)o1 | 0.104 | 8 | 
22 | COc1cc(Nc2ncc(-c3ccccc3N(C)C(=O)CNC(C)(C)C)o2)ccc1-c1cnco1 | 0.02 | 0.7 | 
23 | COc1cc(Nc2ncc(-c3ccccc3C)o2)ccc1-c1cnco1 | 0.025 | > 10 | 
24 | COc1cc(Nc2ncc(-c3ccccc3N(C)C(=O)CN(C)C)o2)ccc1-c1cnco1 | 0.015 | 1 | 
25 | CNCC(=O)N(C)c1ccccc1-c1cnc(Nc2ccc(-c3cnco3)c(OC)c2)o1 | 0.022 | 0.96 | 
